Reference: publication PMC4166031 (Bioconjugate Chemistry, 2014)

How the values were obtained:
[1] = Biodistribution in athymic nude mice bearing U87MG glioma xenografts; format: in vivo; details: female, athymic nu/nu, mouse, iv, total radioactivity
[2] = tested on: U87MG human glioma xenografts; experiment: as above; format: in vivo
[3] = Solution stability in the kit matrix by radio-HPLC; format: physicochemical; details: kit matrix (TPPTS, tricine, mannitol, succinate buffer); monitored by radio-HPLC for 6 h
U87MG glioma xenografts = experiment: SPECT/CT quantification of tumor uptake, U87MG glioma model; format: in vivo, athymic nude mice; details: ~37 MBq i.v., SPECT/CT at 60 min p.i.
Outline: (§1)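 Mice bearing U87MG glioma and MDA-MB-231 breast xenografts (4 weeks post-inoculation) got ~37 MBq 99mTc radiotracer (not HPLC-purified) in 0.1 mL saline by tail vein, under ~2.0% isoflurane. Multi-pinhole SPECT (75 projections over 30 min per frame, 2 frames), then CT at 45 kV, 500 μA. Tumors delineated on CT/SPECT; activity taken from a γ-counter-calibrated source standard curve, as %ID/cm3.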

[4] = SPECT/CT quantification of tumor uptake, MDA-MB-231 breast tumor model; format: in vivo, athymic nude mice; details: athymic nude, mouse, iv, 37 MBq, total radioactivity
Outline: as §1

[5] = 5 min p.i., U87MG glioma-bearing athymic nude mice

Compound	tissue uptake at 0.5 h ([1]; lungs, 0.1 MBq)	tissue uptake at 1 h ([1]; lungs, 0.1 MBq)	tissue uptake at 2 h ([1]; lungs, 0.1 MBq)	tissue uptake at 0.5 h ([1]; muscle, 0.1 MBq)	tissue uptake at 1 h ([1]; muscle, 0.1 MBq)	tissue uptake at 2 h ([1]; muscle, 0.1 MBq)	tissue uptake at 0.5 h ([1]; spleen, 0.1 MBq)	tissue uptake at 1 h ([1]; spleen, 0.1 MBq)	tissue uptake at 2 h ([1]; spleen, 0.1 MBq)	tissue to tissue ratio at 0.5 h ([1]; tumor and blood, 0.1 MBq)	tissue to tissue ratio at 1 h ([1]; tumor and blood, 0.1 MBq)	tissue to tissue ratio at 2 h ([1]; tumor and blood, 0.1 MBq)	tissue to tissue ratio at 0.5 h ([1]; tumor and liver, 0.1 MBq)	tissue to tissue ratio at 1 h ([1]; tumor and liver, 0.1 MBq)	tissue to tissue ratio at 2 h ([1]; tumor and liver, 0.1 MBq)	tissue to tissue ratio at 0.5 h ([1]; tumor and lung)	tissue to tissue ratio at 1 h ([1]; tumor and lung)	tissue to tissue ratio at 2 h ([1]; tumor and lung)	tissue to tissue ratio at 0.5 h ([1]; tumor and muscle)	tissue to tissue ratio at 1 h ([1]; tumor and muscle)	also measured
N=C(N)NCCC[C@@H]1NC(=O)[C@H](CCCCNC(=O)[C@H](CC(=O)O)NC(=O)[C@H](CC(=O)O)NC(=O)[C@H](CC(=O)O)NC(=O)CC[C@H](NC(=O)CCOCCOCCOCCOCCNC(=O)c2ccc(NN)nc2)C(=O)N[C@@H](CC(=O)O)C(=O)N[C@@H](CC(=O)O)C(=O)N[C@@H](CC(=O)O)C(=O)NCCCC[C@@H]2NC(=O)[C@@H](Cc3ccccc3)NC(=O)[C@H](CC(=O)O)NC(=O)CNC(=O)[C@H](CCCNC(=N)N)NC2=O)NC(=O)[C@@H](Cc2ccccc2)NC(=O)[C@H](CC(=O)O)NC(=O)CNC1=O [^99mTc-P6D-RGD2, [^99mTc(HYNIC-P6D-RGD2)(tricine)(TPPTS)], metal not drawn]	2.05 ± 0.28 %ID/g	1.85 ± 0.2 %ID/g	1.11 ± 0.42 %ID/g	1.79 ± 0.2 %ID/g	1.59 ± 0.25 %ID/g	0.79 ± 0.23 %ID/g	2.6 ± 0.37 %ID/g	2.58 ± 0.46 %ID/g	2.4 ± 0.37 %ID/g	2.5 ± 0.33	6.5 ± 0.58	6.98 ± 4.06	0.65 ± 0.15	0.87 ± 0.17	0.84 ± 0.18	1.19 ± 0.35	1.68 ± 0.1	2.41 ± 0.73	1.97 ± 0.53	2 ± 0.36	tissue uptake at 1 h ([1]; blood, 14 mg/kg): 0.23 ± 0.01 %ID/g; tissue uptake at 1 h ([1]; brain, 14 mg/kg): 0.02 ± 0.01 %ID/g; tissue uptake at 1 h ([1]; eyes, 14 mg/kg): 0.23 ± 0.1 %ID/g; tissue uptake at 1 h ([1]; heart, 14 mg/kg): 0.2 ± 0.07 %ID/g; tissue uptake at 1 h ([1]; intestine, 14 mg/kg): 0.22 ± 0.11 %ID/g; tissue uptake at 1 h ([1]; kidneys, 14 mg/kg): 23.9 ± 3.61 %ID/g; tissue uptake at 1 h ([1]; liver, 14 mg/kg): 0.28 ± 0.04 %ID/g; tissue to tissue ratio at 1 h ([1]; tumor and lung, 14 mg/kg): 1.1 ± 0.13; tissue to tissue ratio at 2 h ([1]; tumor and muscle): 3.3 ± 1.24; tissue uptake at 0.5 h ([1]; tumor, 0.1 MBq): 2.85 ± 0.55 %ID/g; tissue uptake at 1 h ([1]; tumor, 0.1 MBq): 3.13 ± 0.47 %ID/g; tissue uptake at 2 h ([1]; tumor, 0.1 MBq): 2.45 ± 0.9 %ID/g; Initial blood radioactivity level, fold higher than ^99mTc-3P-RGD2 [2, 5]: ~3 ×; Initial blood radioactivity level, fold higher than ^99mTc-P6G-RGD2 [2, 5]: ~5 ×; Integrin αvβ3 specificity of tumor uptake (blocking experiment) ([2]; 60 min p.i., with/without coinjection of excess RGD2 (350 μg/mouse or 14 mg/kg)): integrin αvβ3-specific; Time remained stable in the kit matrix postlabeling [3]: more than 6 h
N=C(N)NCCC[C@@H]1NC(=O)[C@H](CCCCNC(=O)CNC(=O)CNC(=O)CNC(=O)CC[C@H](NC(=O)CCOCCOCCOCCOCCNC(=O)c2ccc(NN)nc2)C(=O)NCC(=O)NCC(=O)NCC(=O)NCCCC[C@@H]2NC(=O)[C@@H](Cc3ccccc3)NC(=O)[C@H](CC(=O)O)NC(=O)CNC(=O)[C@H](CCCNC(=N)N)NC2=O)NC(=O)[C@@H](Cc2ccccc2)NC(=O)[C@H](CC(=O)O)NC(=O)CNC1=O [^99mTc-P6G-RGD2, [^99mTc(HYNIC-P6G-RGD2)(tricine)(TPPTS)], metal not drawn]	4.38 ± 0.55 %ID/g	3.83 ± 0.56 %ID/g	2.81 ± 0.36 %ID/g	1.75 ± 0.24 %ID/g	1.68 ± 0.33 %ID/g	0.83 ± 0.11 %ID/g	3.08 ± 0.88 %ID/g	2.68 ± 0.57 %ID/g	2.31 ± 0.27 %ID/g	14.1 ± 1.25	15.6 ± 2.79	41.8 ± 5.13	2.95 ± 0.33	2.86 ± 0.3	3.21 ± 0.53	2.07 ± 0.15	2.35 ± 0.24	2.71 ± 0.12	5.04 ± 0.68	5.09 ± 0.51	tissue to tissue ratio at 2 h ([1]; tumor and muscle): 9.42 ± 1.25; tissue uptake at 0.5 h ([1]; tumor, 0.1 MBq): 8.85 ± 0.67 %ID/g; tissue uptake at 1 h ([1]; tumor, 0.1 MBq): 8.17 ± 1.1 %ID/g; tissue uptake at 2 h ([1]; tumor, 0.1 MBq): 7.82 ± 0.76 %ID/g; Tumor uptake on the basis of SPECT quantification (U87MG glioma xenografts): ~8.2 %ID/cm^3; tissue uptake per volume at 1 h [4]: 3.5 %ID/mL; Time remained stable in the kit matrix postlabeling [3]: more than 6 h
